Screening data from PubChem BioAssay.
Diaph act CS – diaphorase activation or chemical reduction counter-screen. AID 1229. hit rate 0.005% among 190,000. Diaphorase/resazurin coupled assay, resorufin fluorescence, 16 min; stronger effect = higher value; 1 = vehicle wells, 0 = NADH-free wells. activation factor at 20 µM;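 active = diaphorase activity raised at least twofold by the compound at 20 µM; inactive = activation factor below 2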
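Material: purified diaphorase enzyme from Clostridium kluyveri; Also added: 0.114 mM NADH and 0.1 mM resazurin, final amounts; Doses: single compound dose of 20 µM, 1% DMSO final; Times: 16 min enzyme reaction, ambient temperature; Detection: resorufin fluorescence, excitation 544 nm, emission 590 nm; Measure: increased resorufin signal from activators or reducing compounds.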
Diaphorase inh – inhibits diaphorase or chemically oxidizes, flagging diaphorase assay artifacts. inhibition, % at 20 µM. diaphorase resazurin-to-resorufin fluorescence, NADH, 16 min; bacterial (C. kluyveri) enzyme, not human. AID 1217. hit rate 0.69% among 190,000;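 active = primary screen inhibition at 20 µM above a set limit, cut at about 50% in these data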
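Assay system: diaphorase enzyme from Clostridium kluyveri. Quantity: enzyme working solution with 0.14 U/mL diaphorase. Schedule: reaction incubation of 16 min at room temperature. Technique: resorufin fluorescence, excitation 544 nm, emission 590 nm. Controls: No-NADH positive control and DMSO neutral control.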
L major viab – reduces viability of Leishmania major promastigotes; resazurin fluorescence viability; inhibition, % at 10 µM; AID 1063; hit rate 9% among 200,000;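 also: promastigotes grown with compound for 44 hours at 28 °C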
G6PDH counter – inhibits Leuconostoc G6PDH, flagging false hits in G6PDH-based assays. Purified L. mesenteroides G6PDH, diaphorase/resazurin coupled fluorescence, 45 min. hit rate 0.12% among 200,000. inhibition, % at 5 µM
WT yeast gro inh – growth inhibition of WT yeast, mitochondrial fusion screen; mitochondrial fusion phenotypic screen, WT strain; inhibition, % at 10 µM; hit rate 2.1% among 190,000; AID 1362; in the data active = inhibition above about 58%; tested in S. cerevisiae
Hits are given with their value. Hits are enriched below; roughly 11% of the tested compounds scored in any of these assays. Rule as the data show it, unless noted: active = inhibition above about 50%; inactive = the rest.

Screening COc1ccc(CNCC(O)(c2ccc(F)cc2)c2ccc(F)cc2)cc1 returned Diaph act CS inactive, Diaphorase inh inactive, L major viab inactive, G6PDH counter inactive and WT yeast gro inh inactive.
For COc1ccccc1CNC(=O)c1c(N)n(CCCN2CCOCC2)c2nc3ccccc3nc12 the results were Diaph act CS inactive, Diaphorase inh inactive, L major viab 51, G6PDH counter inactive and WT yeast gro inh inactive.
For Cn1cnnc1SCC(=O)c1c[nH]c2ccccc12 the results were Diaph act CS inactive, Diaphorase inh inactive, L major viab inactive, G6PDH counter inactive and WT yeast gro inh inactive.
C=CCOC(=O)CN1C(=O)c2ccccc2C1=O was read as Diaph act CS inactive, Diaphorase inh inactive, L major viab inactive, G6PDH counter inactive and WT yeast gro inh inactive.
Screening CC(C)c1csc(CN2CCN(Cc3ccc(F)cc3)C(CCO)C2)n1 (centres undefined) returned Diaph act CS inactive, Diaphorase inh inactive, L major viab 80.9, G6PDH counter inactive and WT yeast gro inh inactive.
For Cc1cc(CNC(=O)CC2C(=O)NCCN2CC(C)(C)C)nn1C (centres undefined) the results were Diaph act CS inactive, Diaphorase inh inactive, L major viab inactive, G6PDH counter inactive and WT yeast gro inh inactive.
Cc1cccc(N2CCN(C(=O)c3ccc(CNc4c(N5CCC(C)CC5)c(=O)c4=O)cc3)CC2C)c1 (centres undefined) was read as Diaph act CS inactive, Diaphorase inh inactive, L major viab inactive, G6PDH counter inactive and WT yeast gro inh inactive.
For O=C1CSC(c2cccc([N+](=O)[O-])c2)N1c1ccccc1F (centres undefined) the results were Diaph act CS inactive, Diaphorase inh inactive, L major viab inactive, G6PDH counter inactive and WT yeast gro inh inactive.
`O=C(N/N=C/c1ccccn1)c1ccc(N/N=C/c2ccccn2)cc1` gave Diaph act CS inactive, Diaphorase inh inactive, L major viab inactive, G6PDH counter inactive and WT yeast gro inh inactive.
For COc1ccc(S(=O)(=O)N2c3ccccc3OCC2C(C)(C)C)cc1 (centres undefined) the results were Diaph act CS inactive, Diaphorase inh inactive, L major viab inactive, G6PDH counter inactive and WT yeast gro inh 77.0.
Screening Nc1ccccc1Oc1ccc2ccccc2c1 returned Diaph act CS inactive, Diaphorase inh inactive, L major viab inactive, G6PDH counter inactive and WT yeast gro inh inactive.
COC(=O)CCSCC(=O)N1N=C(c2ccc(Br)cc2)CC1c1cccc(OC)c1OC (centres undefined) was read as Diaph act CS inactive, Diaphorase inh inactive, L major viab inactive, G6PDH counter inactive and WT yeast gro inh inactive.
For CCN(C(=O)COC(=O)/C=C/c1ccc(O)c(OC)c1)C1CCS(=O)(=O)C1 (centres undefined) the results were Diaph act CS inactive, Diaphorase inh inactive, L major viab inactive, G6PDH counter inactive and WT yeast gro inh inactive.
For CC1=CC2=NC(=O)/C(=C\c3ccc(-c4cccc(Cl)c4)o3)C(=N)N2O1 the results were Diaph act CS inactive, Diaphorase inh inactive, L major viab 58, G6PDH counter inactive and WT yeast gro inh inactive.
COc1ccc(OC)c(NC(=O)CN(c2ccc(C(C)C)cc2)S(=O)(=O)c2c(C)noc2C)c1 was read as Diaph act CS inactive, Diaphorase inh inactive, L major viab 51.7, G6PDH counter inactive and WT yeast gro inh inactive.
`COc1cccc(C(=O)Nc2ccc(S(=O)(=O)Nc3cc(C)nc(C)n3)cc2)c1` gave L major viab inactive, G6PDH counter inactive and WT yeast gro inh inactive.
COc1ccc2[nH]c(=O)c(CN(C(=O)c3ccccn3)c3ccccc3)cc2c1 was read as Diaph act CS inactive, Diaphorase inh inactive, L major viab 99.8, G6PDH counter inactive and WT yeast gro inh inactive.
CCCn1c(NC(=O)c2ccc(Cl)c(S(=O)(=O)N3CCCC3)c2)nc2ccccc21 was read as Diaph act CS inactive, Diaphorase inh inactive, L major viab 72, G6PDH counter inactive and WT yeast gro inh inactive.
CCc1cccc(NC(=O)c2ccc(Br)o2)c1 was read as Diaph act CS inactive, Diaphorase inh inactive, L major viab inactive, G6PDH counter inactive and WT yeast gro inh inactive.
Screening COC(=O)c1ccc(CSc2nc3c(cnn3-c3ccc(C)cc3)c(=O)[nH]2)o1 returned Diaph act CS inactive, Diaphorase inh inactive, L major viab inactive, G6PDH counter inactive and WT yeast gro inh inactive.
Screening CCCC1=C([O-])C2N=CC=CC2=[N+](c2ccccn2)C1=O (centres undefined) returned Diaph act CS inactive, Diaphorase inh inactive, L major viab inactive, G6PDH counter inactive and WT yeast gro inh inactive.
For S=C(c1ccc(-c2cccc(Cl)c2)o1)N1CCOCC1 the results were Diaph act CS inactive, Diaphorase inh inactive, L major viab inactive, G6PDH counter inactive and WT yeast gro inh inactive.
CCc1ccc(C(=O)Nc2cc3c(cc2Cl)OCCCO3)cc1 was read as Diaph act CS inactive, Diaphorase inh inactive, L major viab inactive, G6PDH counter inactive and WT yeast gro inh inactive.
For COC(=O)COc1cccc(NC(=O)COc2ccccc2)c1 the results were Diaph act CS inactive, Diaphorase inh inactive, L major viab 90.9, G6PDH counter inactive and WT yeast gro inh inactive.
Screening COc1cccc(-c2cc3nc4c(c(N5CCC6(CC5)OCCO6)n3n2)CCC4)c1 returned Diaph act CS inactive, Diaphorase inh inactive, L major viab inactive, G6PDH counter inactive and WT yeast gro inh 65.
For CCCCCCCCOC(=O)c1nc(Cl)c(Cl)c(N)c1Cl the results were Diaph act CS inactive, Diaphorase inh inactive, L major viab inactive, G6PDH counter inactive and WT yeast gro inh 69.
Screening COc1ccccc1OCCn1cc(/C=C(\C#N)C(=O)NCc2ccco2)c2ccccc21 returned Diaph act CS inactive, Diaphorase inh inactive, L major viab 53, G6PDH counter inactive and WT yeast gro inh inactive.
`Cc1[nH]c2ccccc2c1C(=O)COC(=O)c1c(-c2c(F)cccc2Cl)noc1C` gave Diaph act CS inactive, Diaphorase inh inactive, L major viab inactive, G6PDH counter inactive and WT yeast gro inh 85.
Screening CN(C)CCCNC(=O)c1ccc(-c2ccccc2)cc1 returned Diaph act CS inactive, Diaphorase inh inactive, L major viab 86, G6PDH counter inactive and WT yeast gro inh inactive.
For C/C(=N\NC(=O)c1ccn(C)n1)c1cccc(NC(=O)c2ccc(C)s2)c1 the results were Diaph act CS inactive, Diaphorase inh inactive, L major viab inactive, G6PDH counter inactive and WT yeast gro inh inactive.
`O=C(NC(=S)Nc1ccc2c(c1)OCCO2)c1cccc(Br)c1` gave Diaph act CS inactive, Diaphorase inh inactive, L major viab 68, G6PDH counter inactive and WT yeast gro inh inactive.
Cc1ccc2[nH]c(=O)c(CN(CCCN(C)C)C(=O)Nc3ccc(Cl)cc3)cc2c1 was read as Diaph act CS inactive, Diaphorase inh inactive, L major viab 90, G6PDH counter inactive and WT yeast gro inh inactive.
Screening CC1=C(C(=O)Nc2cccc(C)n2)C(c2ccc3c(c2)OCO3)C2=C(CC(c3ccco3)CC2=O)N1 (centres undefined) returned Diaph act CS inactive, Diaphorase inh inactive, L major viab inactive, G6PDH counter inactive and WT yeast gro inh inactive.
